According to ChEMBL document CHEMBL2390903, “Anti-tubercular agents. Part 7: a new class of diarylpyrrole-oxazolidinone conjugates as antimycobacterial agents” (Eur J Med Chem, 2013):
Converted amounts (≈) assume the structure as drawn.

Columns and labels:
[1] = test system: Micrococcus luteus; experiment: Antibacterial activity against Micrococcus luteus MTCC 2470 assessed as growth inhibition at 20 ug/mL after 24 hrs; assay type: functional; details: MTCC 2470, 24 h, read-out: IZ
[2] = test system: Staphylococcus; experiment: Antibacterial activity against 16-membered ring macrolide- lincosamide-streptogramin B-resistant Staphylococcus MTCC 2940 assessed as growth inhibition at 20 ug/mL after 24 hrs; assay type: functional; details: MTCC 2940, 24 h, read-out: IZ
[3] = test system: Bacillus subtilis; experiment: Antibacterial activity against Bacillus subtilis MTCC 121 assessed as growth inhibition after 24 hrs by agar dilution method; assay type: functional; details: MTCC 121, 24 h
[4] = test system: Mycobacterium tuberculosis; experiment: Antitubercular activity against Mycobacterium tuberculosis XDR-1 assessed as growth inhibition after 2 to 3 weeks by broth microdilution method; assay type: functional
Outline: (§1)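 Primary screen of all compounds against H37Rv at a single concentration in triplicate by microplate dilution. Actives then went to MIC determination by broth microdilution against H37Rv, rifampicin-resistant and XDR-1 isolates. Plates incubated 2–3 weeks at 37 °C in a CO2 incubator. MIC read visually as absence of growth turbidity. Rifampicin and linezolid served as reference drugs.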

[5] = test system: Mycobacterium tuberculosis; experiment: Antitubercular activity against Mycobacterium tuberculosis H37Rv assessed as growth inhibition after 2 to 3 weeks by broth microdilution method; assay type: functional; outline: as §1
[6] = test system: Pseudomonas aeruginosa; experiment: Antibacterial activity against Pseudomonas aeruginosa MTCC 2453 assessed as growth inhibition after 24 hrs by agar dilution method; assay type: functional; details: MTCC 2453, 24 h
[7] = test system: Micrococcus luteus; experiment: Antibacterial activity against Micrococcus luteus MTCC 2470 assessed as growth inhibition after 24 hrs by agar dilution method; assay type: functional; details: MTCC 2470, 24 h
[8] = test system: Escherichia coli; experiment: Antibacterial activity against Escherichia coli MTCC 739 assessed as growth inhibition after 24 hrs by agar dilution method; assay type: functional; details: MTCC 739, 24 h
[9] = test system: Bacillus subtilis; experiment: Antibacterial activity against Bacillus subtilis MTCC 121 assessed as growth inhibition at 20 ug/mL after 24 hrs; assay type: functional; details: MTCC 121, 24 h, read-out: IZ
[10] = test system: Staphylococcus aureus; experiment: Antibacterial activity against Staphylococcus aureus MTCC 96 assessed as growth inhibition after 24 hrs by agar dilution method; assay type: functional; details: MTCC 96, 24 h
[11] = test system: Staphylococcus; experiment: Antibacterial activity against 16-membered ring macrolide- lincosamide-streptogramin B-resistant Staphylococcus MTCC 2940 assessed as growth inhibition after 24 hrs by agar dilution method; assay type: functional; details: MTCC 2940, 24 h
[12] = test system: Staphylococcus aureus; experiment: Antibacterial activity against Staphylococcus aureus MTCC 96 assessed as growth inhibition at 20 ug/mL after 24 hrs; assay type: functional; details: MTCC 96, 24 h, read-out: IZ
[13] = Selectivity index, ratio of IC50 for mouse J744 cells to MIC for Mycobacterium tuberculosis H37Rv; assay type: functional
[14] = Cytotoxicity against mouse J744 cells assessed as growth inhibition at 40 ug/mL after 24 hrs by MTT assay relative to control; assay type: cell-based; details: read-out: GI
Outline: (§2)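 Mouse J-774 macrophages exposed to test material (40) in RPMI with 10% FCS for 24 h at 37 °C under CO2. MTT then added with a further 3 h incubation. Formazan absorbance read at […]. Percent cytotoxicity calculated relative to untreated cells.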

[15] = Cytotoxicity against mouse J744 cells assessed as growth inhibition after 24 hrs by MTT assay; assay type: cell-based; details: J744, 24 h; outline: as §2

| Structure (SMILES) | zone of inhibition at 20 µg/mL [1] [mm] | zone of inhibition at 20 µg/mL [2] [mm] | MIC [3] [µg/mL] | MIC [4] [µg/mL] | MIC [5] [µg/mL] | MIC [6] [µg/mL] | MIC [7] [µg/mL] | MIC [8] [µg/mL] | zone of inhibition at 20 µg/mL [9] [mm] | MIC [10] [µg/mL] | MIC [11] [µg/mL] | zone of inhibition at 20 µg/mL [12] [mm] | Selectivity Index [13] | inhibition at 24 h, 40 ug/mL [14] [%] | IC50 [15] [µM] |
| --- | --- | --- | --- | --- | --- | --- | --- | --- | --- | --- | --- | --- | --- | --- | --- |
| CC(=O)NC[C@H]1CN(c2ccc(N3CCN(Cc4cc(-c5cccc(Cl)c5)n(-c5ccccc5F)c4C)CC3)c(F)c2)C(=O)O1 | 27 | 23 | 1.5 (≈ 2.37 µM) | > 16 | 8 (≈ 12.6 µM) | > 40 | 1.5 (≈ 2.37 µM) | > 40 | 18 | 0.5 (≈ 0.788 µM) | 2 (≈ 3.15 µM) | 18 | – | – | – |
| CC(=O)NC[C@H]1CN(c2ccc(N3CCN(Cc4cc(-c5ccccc5C)n(-c5ccc(F)cc5)c4C)CC3)c(F)c2)C(=O)O1 | – | – | 3 (≈ 4.89 µM) | – | – | > 40 | 1.5 (≈ 2.44 µM) | > 40 | – | 1.5 (≈ 2.44 µM) | 5 (≈ 8.15 µM) | – | – | – | – |
| Cc1ccccc1-c1cc(CN2CCN(c3ccc(N4C[C@H](Cn5cc(-c6cncn6C)nn5)OC4=O)cc3F)CC2)c(C)n1-c1ccc(F)cc1 | – | – | > 30 | 8 (≈ 11.4 µM) | 2 (≈ 2.84 µM) | > 40 | > 30 | > 40 | – | 10 (≈ 14.2 µM) | > 30 | – | >10 | 49.3 | > 40 |
| Cc1c(CN2CCN(c3ccc(N4C[C@H](Cn5cc(-c6ccccc6)nn5)OC4=O)cc3F)CC2)cc(-c2cccc(Cl)c2)n1-c1ccccc1F | – | – | > 40 | > 16 | > 16 | > 40 | 8 (≈ 11.1 µM) | > 40 | – | > 40 | 10 (≈ 13.9 µM) | – | – | – | – |
| Cc1c(CN2CCN(c3ccc(N4C[C@H](Cn5cc(-c6ccccc6)nn5)OC4=O)cc3F)CC2)cc(-c2ccc(Cl)c(F)c2)n1-c1ccc(OC(F)(F)F)cc1 | – | – | > 40 | > 16 | > 16 | > 40 | 8 (≈ 9.95 µM) | > 40 | – | > 40 | > 40 | – | – | – | – |
| Cc1ccc(-c2cc(CN3CCN(c4ccc(N5C[C@H](Cn6cc(-c7ccccc7)nn6)OC5=O)cc4F)CC3)c(C)n2-c2ccc(Cl)c(Cl)c2)cc1 | 17 | 19 | 2.5 (≈ 3.33 µM) | > 16 | > 16 | > 40 | 0.5 (≈ 0.666 µM) | > 40 | 14 | 8 (≈ 10.7 µM) | 9 (≈ 12 µM) | 21 | – | – | – |
| Cc1c(CN2CCN(c3ccc(N4C[C@H](Cn5cc(-c6ccccc6)nn5)OC4=O)cc3F)CC2)cc(-c2ccc(F)cc2F)n1-c1cc(F)ccc1Br | – | – | – | > 16 | > 16 | – | – | – | – | – | – | – | – | – | – |
| Cc1cccc(-c2cn(C[C@H]3CN(c4ccc(N5CCN(Cc6cc(-c7ccccc7C)n(-c7ccc(F)cc7)c6C)CC5)c(F)c4)C(=O)O3)nn2)c1 | – | – | 9 (≈ 12.6 µM) | > 16 | > 16 | > 40 | > 40 | > 40 | – | > 40 | > 40 | – | – | – | – |
| CC(=O)NC[C@H]1CN(c2ccc(N3CCN(Cc4cc(-c5ccc(F)cc5F)n(-c5cc(F)ccc5Br)c4C)CC3)c(F)c2)C(=O)O1 | 19 | 18 | 2.5 (≈ 3.5 µM) | > 16 | 8 (≈ 11.2 µM) | > 40 | 5 (≈ 7 µM) | > 40 | 14 | 3 (≈ 4.2 µM) | 5 (≈ 7 µM) | 20 | – | – | – |
| Cc1ccc(-c2cc(CN3CCN(c4ccc(N5C[C@H](Cn6cc(-c7ccccn7)nn6)OC5=O)cc4F)CC3)c(C)n2-c2ccc(Cl)c(Cl)c2)cc1 | – | – | 1 (≈ 1.33 µM) | 16 (≈ 21.3 µM) | 4 (≈ 5.32 µM) | > 40 | 2.5 (≈ 3.33 µM) | > 40 | – | 8 (≈ 10.6 µM) | > 40 | – | – | – | – |
| Cc1c(CN2CCN(c3ccc(N4C[C@H](Cn5cc(-c6ccccn6)nn5)OC4=O)cc3F)CC2)cc(-c2ccc(Cl)c(F)c2)n1-c1ccc(OC(F)(F)F)cc1 | – | – | 16 (≈ 19.9 µM) | > 16 | 4 (≈ 4.97 µM) | > 40 | 8 (≈ 9.94 µM) | > 40 | – | > 30 | 9 (≈ 11.2 µM) | – | >10 | 37.7 | > 40 |
| Cc1ccccc1-c1cc(CN2CCN(c3ccc(N4C[C@H](Cn5cc(-c6ccccn6)nn5)OC4=O)cc3F)CC2)c(C)n1-c1ccc(F)c(F)c1 | – | – | 12 (≈ 16.7 µM) | 16 (≈ 22.3 µM) | 4 (≈ 5.56 µM) | > 40 | > 30 | > 40 | – | > 30 | 5 (≈ 6.96 µM) | – | >10 | 40 | > 40 |
| Cc1c(CN2CCN(c3ccc(N4C[C@H](Cn5cc(-c6ccccn6)nn5)OC4=O)cc3F)CC2)cc(-c2ccc(F)cc2F)n1-c1cc(F)ccc1Br | – | – | – | – | – | – | – | – | – | – | – | – | >10 | 43.9 | > 40 |
| Cc1c(CN2CCN(c3ccc(N4C[C@H](Cn5cc(-c6cncn6C)nn5)OC4=O)cc3F)CC2)cc(-c2ccc(C(C)C)cc2)n1-c1ccc(F)cc1F | – | – | > 30 | 4 (≈ 5.33 µM) | 4 (≈ 5.33 µM) | > 40 | > 30 | > 40 | – | 8 (≈ 10.7 µM) | > 30 | – | >10 | 44.7 | > 40 |
| Cc1c(CN2CCN(c3ccc(N4C[C@H](Cn5cc(-c6cncn6C)nn5)OC4=O)cc3F)CC2)cc(-c2ccc(F)cc2F)n1-c1ccc(F)cc1 | – | – | > 30 | 16 (≈ 22 µM) | > 6.25 | > 40 | > 30 | > 40 | – | 16 (≈ 22 µM) | > 30 | – | – | – | – |
| Cc1ccccc1-c1cc(CN2CCN(c3ccc(N4C[C@H](Cn5cc(-c6cncn6C)nn5)OC4=O)cc3F)CC2)c(C)n1-c1ccc(F)c(F)c1 | – | – | > 30 | > 16 | > 6.25 | > 40 | 10 (≈ 13.9 µM) | > 40 | – | 10 (≈ 13.9 µM) | > 30 | – | – | – | – |
| CO[C@H]1/C=C/O[C@@]2(C)Oc3c(C)c(O)c4c(O)c(c(/C=N/N5CCN(C)CC5)c(O)c4c3C2=O)NC(=O)/C(C)=C\C=C\[C@H](C)[C@H](O)[C@@H](C)[C@@H](O)[C@@H](C)[C@H](OC(C)=O)[C@@H]1C [RIFAMPIN] | – | – | – | 2 (≈ 2.43 µM) | 0.2 (≈ 0.243 µM) | – | – | – | – | – | – | – | – | – | – |
